For series [1], the system named is CHO-K1. The experiment in a line: Clastogenic activity in CHOK1 cells assessed as lowest drug concentration required to increase number of micronucleated cells after 3 hrs incubation in dark by micronucleus assay. The series is classed as functional. In short, it runs like this:
(§1)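 CHO-K1 cells (50,000, chamber slides) grown 24 h, then dosed with a concentration range in duplicate, either kept dark or irradiated at once (4.5 J/cm², 1 min, 320–800 nm, 750 W m⁻², samples held at 4 °C). Exposure 3 h at 37 °C, then 5 μg/mL cytochalasin B for 24 h. Methanol fixation, Giemsa staining, 2000 binucleated cells per concentration scored at doses giving under 50% toxicity. χ² test against control. MCC is the lowest concentration giving a significant increase.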

A short description of series [2]: Phototoxicity in normal human keratinocytes after 24 hrs incubation in dark by WST1 assay. It counts as cell-based. Conditions: Keratinocyte, light or radiation study. In general terms: Tetrazolium assays rely on reduction of a dye to a coloured formazan, in cell work by metabolically active cells.
Series [3] concerns CHO. The experiment in a line: Phototoxicity in transformed CHO cells after 24 hrs of UV irradiation by WST1 assay. It counts as functional, cell-based. The following applies: Cricetulus griseus, light or radiation study. In short, it runs like this: (§2)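 CHO cells (50,000/well, McCoy's 5A with 10% FCS) grown 24 h, then dosed with a concentration range in duplicate (DMSO under 0.5% final). Either kept dark or irradiated at once (4.5 J/cm²: 0.36 UVA plus 4.14 visible, 750 W m⁻²), then 24 h at 37 °C. After PBS washes, 20 min with WST1 and absorbance read at 450 nm. IC50 is the 50% drop versus control.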

Series [4] concerns CHO. The experiment in a line: Phototoxicity in transformed CHO cells after 24 hrs incubation in dark by WST1 assay. The series is classed as functional, cell-based. Conditions: Cricetulus griseus, light or radiation study. In short, it runs like this:
as §2

Series [5] can be described thus: Phototoxicity in normal human keratinocytes after 24 hrs of UV irradiation by WST1 assay. The series is classed as cell-based. The following applies: Keratinocyte, light or radiation study.
For series [6], the system named is CHO-K1. Nature of the series: Clastogenic activity in CHOK1 cells assessed as lowest drug concentration required to increase number of micronucleated cells after 3 hrs of UV irradiation by micronucleus assay. It counts as functional. In outline: as §1
The subject of series [7] is CHO. The experiment in a line: Ratio of IC50 for transformed CHO cells incubated in dark to IC50 for transformed CHO cells incubated under UV irradiation. The series is classed as functional, Cricetulus griseus.
Series [8] is described as follows: Ratio of IC50 for normal human keratinocytes incubated in dark to IC50 for normal human keratinocytes incubated under UV irradiation. Conditions: read-out: Ratio IC50. It counts as cell-based, Keratinocyte.
In series [9] the test system is CHO-K1. The experiment in a line: Clastogenic activity in CHOK1 cells assessed as induction of chromosomal mutation and misaggregation at 15 uM incubated in dark for 3 hrs by micronucleus assay in presence of protective antioxidant mannitol treated 2 hrs before compound addition. The following applies: Cricetulus griseus. It counts as functional, cell-based. In short, it runs like this: (§3)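 CHO-K1 cells (50,000, chamber slides, McCoy's 5A with 10% FCS) grown 24 h, then given 2 mM mannitol for 2 h at 37 °C. Then either dark treatment or irradiation at 4.5 J/cm² (UVA-visible 320–800 nm, 750 W m⁻²). Exposure 3 h at 37 °C, then 5 μg/mL cytochalasin B for 24 h. Giemsa staining; binucleated cells scored for micronuclei at 1000×.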

The subject of series [10] is CHO-K1. Nature of the series: Clastogenic activity in CHOK1 cells assessed as induction of chromosomal mutation and misaggregation at 0.15 uM after 3 hrs of 4.5 J/cm'2 UV irradiation by micronucleus assay in presence of protective antioxidant mannitol treated 2 hrs before compound addition. It counts as functional, cell-based. Conditions: Cricetulus griseus. In short, it runs like this: as §3

The source made the active and inactive calls. No cut-off for these calls is given here.

As a reminder, the IC50 is the concentration needed to halve the response being measured. Consider `O=C(Nc1ccc2cc3ccc(NC(=O)c4cc(C(F)(F)F)cc(C(F)(F)F)c4)cc3nc2c1)c1cc(C(F)(F)F)cc(C(F)(F)F)c1`, for which the outcome in series [1] (Cricetulus griseus) and in series [6] (Cricetulus griseus) was inactive. In addition, the IC50 in [2], in series [3], in series [4] and in series [5] was above 50 µM each time.
As for `Nc1ccc(C(=O)Nc2ccc3cc4ccc(NC(=O)c5ccc(N)cc5)cc4nc3c2)cc1`, the result in series [1] (Cricetulus griseus) was inactive. Further, the 50% inhibitory concentration (IC50) in series [2], in [3], in [4] and in series [5] was above 50 µM each time. The Activity in series [6] worked out at 0.13 µM.
Regarding `N#Cc1ccc(C(=O)Nc2ccc3cc4ccc(NC(=O)c5ccc(C#N)cc5)cc4nc3c2)cc1`, in [1] (Cricetulus griseus), the outcome was inactive. For the same compound, the IC50 was above 50 µM in series [2], 3.46 µM in [3], above 50 µM in series [4] and 33.5 µM in series [5]. Moreover, the Activity in [6] is 0.06 µM.
For `O=C(Nc1ccc2cc3ccc(NC(=O)c4cccc5ccccc45)cc3nc2c1)c1cccc2ccccc12`, in [1] (Cricetulus griseus), the result was inactive. For the same compound, the IC50 is above 50 µM in [2], 0.32 µM in series [3], 42.3 µM in series [4] and 24.1 µM in series [5]. Besides, the Activity in [6] amounted to 0.13 µM. In addition, the “Ratio IC50” value in series [7] is recorded as 130.
For `CCC(=O)Nc1ccc2cc3ccc(NC(=O)CC)cc3nc2c1`, the results for the Activity in series [1] and in series [6] were 1.15 µM and 0.03 µM, respectively. For the same compound, the IC50 was above 50 µM in series [2], 2.9 µM in series [3], above 50 µM in [4] and 2.4 µM in series [5].
For `O=C(Nc1ccc2cc3ccc(NC(=O)c4ccccc4)cc3nc2c1)c1ccccc1`, the outcome in [1] (Cricetulus griseus) and in series [6] (Cricetulus griseus) was inactive. Further, the IC50 in series [2] was above 50 µM; in [3], 0.26 µM; in [4], 23.8 µM; in series [5] it was 0.33 µM. Besides, the selectivity ratio in series [8] stood at 100. For the same compound, the “Ratio IC50” value in [7] was found to be 90.
With `CC(C)(C)OC(=O)Nc1ccc2cc3ccc(NC(=O)OC(C)(C)C)cc3nc2c1`, the result in [1] (Cricetulus griseus) and in series [6] (Cricetulus griseus) was inactive. Further, the IC50 in series [2] is above 50 µM; in series [3], 0.12 µM; in series [4] it was 6.1 µM; in series [5], 0.14 µM. Moreover, in [8], the selectivity ratio is 100.
Regarding `O=C(Nc1ccc2cc3ccc(NC(=O)c4ccc([N+](=O)[O-])cc4)cc3nc2c1)c1ccc([N+](=O)[O-])cc1`, the result in series [1] (Cricetulus griseus) and in [6] (Cricetulus griseus) was inactive. Moreover, the IC50 was above 50 µM in series [2], above 50 µM in series [3], 40.2 µM in [4] and above 50 µM in series [5].
Turning to `CCCC(=O)Nc1ccc2cc3ccc(NC(=O)CCC)cc3nc2c1`, the Activity in series [1] is 1.01 µM; in series [6], 0.007 µM. The IC50 is above 50 µM in series [2], 1.34 µM in series [3], 38.9 µM in series [4] and 0.57 µM in series [5]. For the same compound, the result in [9] and in series [10] was Active. Also, the selectivity ratio in series [8] turned out to be 100.
As to `CC(=O)Nc1ccc2cc3ccc(NC(C)=O)cc3nc2c1`, the Activity in [1] stood at 11.01 µM; in series [6], 0.24 µM. Moreover, the IC50 in [2] is above 50 µM; in [3], 37.2 µM; in [4] it was above 50 µM; in series [5], 41.2 µM.
`O=C(Nc1ccc2cc3ccc(NC(=O)c4ccco4)cc3nc2c1)c1ccco1`: the result in series [1] (Cricetulus griseus) and in series [6] (Cricetulus griseus) was inactive. The IC50 in [2] turned out to be 34.1 µM; in series [3] it was 16.4 µM; in series [4], 2.5 µM; in [5] it was 19.3 µM.
Regarding `O=C(Nc1ccc2cc3ccc(NC(=O)c4ccc(Cl)c(Cl)c4)cc3nc2c1)c1ccc(Cl)c(Cl)c1`, the result in [1] (Cricetulus griseus) and in [6] (Cricetulus griseus) was inactive. The IC50 in [2], in series [3], in [4] and in series [5] was above 50 µM in each case.
Regarding `COc1ccc(C(=O)Nc2ccc3cc4ccc(NC(=O)c5ccc(OC)cc5)cc4nc3c2)cc1`, the result in series [1] (Cricetulus griseus) and in series [6] (Cricetulus griseus) was inactive. Also, the IC50 in series [2] was above 50 µM; in [3], 43.4 µM; in [4], 45.2 µM; in series [5] it was above 50 µM.
Regarding `Nc1ccc2cc3ccc(N)cc3nc2c1` [PROFLAVINE], the Activity in series [1] is 0.005 µM; in series [6] it was 0.004 µM. For the same compound, the IC50 in series [2] was above 50 µM; in series [3], 0.52 µM; in series [4] it was 1.1 µM; in series [5], above 50 µM.
As to `O=C(Nc1ccc2cc3ccc(NC(=O)c4ccc(Cl)cc4)cc3nc2c1)c1ccc(Cl)cc1`, the Activity in series [1] turned out to be 2.38 µM; in series [6], 0.12 µM. For the same compound, the IC50 in series [2] is above 50 µM; in series [3], 0.94 µM; in series [4] it was above 50 µM; in series [5], 5.4 µM.
On to `O=C(Nc1ccc2cc3ccc(NC(=O)c4ccc(F)cc4)cc3nc2c1)c1ccc(F)cc1`, for which the outcome in [1] (Cricetulus griseus) was inactive. Moreover, the IC50 in series [2], in series [3], in series [4] and in series [5] was above 50 µM throughout. Further, the Activity in [6] is 1.81 µM.
In the case of `COC(=O)Nc1ccc2cc3ccc(NC(=O)OC)cc3nc2c1`, the results for the Activity in [1] and in [6] were 0.47 µM and 0.21 µM, respectively. The IC50 in series [2] was above 50 µM; in series [3] it was 3.8 µM; in [4], 15.8 µM; in series [5], 8.1 µM.
`Cc1ccc(C(=O)Nc2ccc3cc4ccc(NC(=O)c5ccc(C)cc5)cc4nc3c2)cc1`: the Activity is 2.11 µM in [1] and 0.02 µM in [6]. Moreover, the IC50 in series [2] was above 50 µM; in series [3], 1.34 µM; in series [4], 43.1 µM; in [5], 4.04 µM.
With `CC(C)(C)C(=O)Nc1ccc2cc3ccc(NC(=O)C(C)(C)C)cc3nc2c1`, the result in series [1] (Cricetulus griseus) and in series [6] (Cricetulus griseus) was inactive. Besides, the IC50 was 3.28 µM in [2], 0.1 µM in series [3], 0.11 µM in series [4] and 4.69 µM in [5].

The record behind these values is ChEMBL document CHEMBL1158390, “Photo-inducible cytotoxic and clastogenic activities of 3,6-di-substituted acridines obtained by acylation of proflavine” (Eur J Med Chem, 2009).
